Each structure is given as a SMILES string. The source made the active and inactive calls. No cut-off for these calls is given here.

Assay [1] concerns the target T1, Tumor necrosis factor receptor superfamily member 5 (Homo sapiens, UniProt P25942). Kind of assay: Binding affinity to human CD40 by surface plasmon resonance method. In short, it runs like this: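 Biacore CM5 chip coated by amine coupling with anti-mouse Ig (~10,000 RU), which captured hCD40:mIg. Ligands were dissolved in water at 1 mM and diluted, then injected at several concentrations at 25 °C in HBS-EP (pH 7.4), 30 µl min⁻¹, 5 min association and 5 min dissociation. Regeneration was 50 mM HCl. Control-channel-subtracted sensorgrams were fitted to binding models.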
(In SPR one partner is held on a chip, and binding of the other changes the refractive index at the surface.)

In assay [2] the target is T1, Tumor necrosis factor receptor superfamily member 5. Kind of assay: Inhibition of recombinant human CD40L:mouse CD8 tail binding to human CD40 by surface plasmon resonance method. In short, it runs like this: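 hCD40:mIg was captured on an anti-mouse Ig chip. A fixed amount of soluble hCD40L:CD8 was premixed with increasing ligand concentrations, and the mixtures were injected at 25 °C in HBS-EP, 30 µl min⁻¹, 5 min association and 5 min dissociation. Regeneration was 50 mM HCl. Inhibition of CD40L binding was taken from reference-subtracted sensorgrams.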

Assay [3] concerns BL-41. Kind of assay: Induction of apoptosis in CD40-positive human BL41 cells assessed as decrease in mitochondrial membrane potential after 16 hrs by mean fluorescence intensity. The assay is classed as functional, cell-based. In short, it runs like this:
(§1)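 BL41 Burkitt lymphoma cells in RPMI 1640 with 10% FBS were seeded at 5×10^5 ml⁻¹ and exposed to inducers at 37 °C (16 h). Apoptosis was read by flow cytometry, either as loss of DiOC₆(3) uptake (Δψm) or as annexin V–FITC/PI co-staining. Specific apoptosis % = (treated − control)×100/(100 − control). Values are means of three independent experiments.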

For assay [4], the system named is BL-41. Briefly: Induction of apoptosis in CD40-positive human BL41 cells assessed as decrease in reduction in DiOC6 dye uptake after DAPI staining by epifluorescence microscopy. The assay is classed as functional, cell-based.
Assay [5] has as its system BL-41. Kind of assay: Induction of apoptosis in CD40-positive human BL41 cells assessed as level of CD40 expression by mean fluorescence intensity. Type of assay: functional, cell-based.
Assay [6] concerns BL-41. Briefly: Induction of apoptosis in CD40-positive human BL41 cells assessed as detection of phosphatidylserine expression using annexin V-FITC and propidium iodine staining by flow cytometry. Type of assay: functional, cell-based. In short, it runs like this:
as §1
Background: In flow cytometry, cells or beads pass a laser one at a time.

Assay [7] concerns BL-41. Kind of assay: Induction of apoptosis in CD40-positive human BL41 cells assessed as reduction in DiOC6 dye uptake after DAPI staining.

T1 sequence (P25942 whole entry): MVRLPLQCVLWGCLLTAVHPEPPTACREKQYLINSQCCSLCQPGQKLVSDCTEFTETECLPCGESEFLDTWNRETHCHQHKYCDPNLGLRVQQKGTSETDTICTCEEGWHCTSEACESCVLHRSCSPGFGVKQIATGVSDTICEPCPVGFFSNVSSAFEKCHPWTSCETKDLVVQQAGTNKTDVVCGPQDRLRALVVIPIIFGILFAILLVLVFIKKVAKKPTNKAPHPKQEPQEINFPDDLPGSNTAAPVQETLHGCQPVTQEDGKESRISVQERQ

`NCCCC[C@H](N)C(=O)NCC(=O)N[C@@H](Cc1ccc(O)cc1)C(=O)N[C@@H](Cc1ccc(O)cc1)C(=O)NCCCCCC(=O)N[C@@H](CCCCNC(=O)CCCC[C@H]1SC[C@H]2NC(=O)N[C@H]21)C(=O)NCCCCCC(=O)NCCCC[C@@H]1CNC(=O)C[C@H](CCCCNC(=O)CCCCCNC(=O)[C@H](CCCCNC(=O)CCCC[C@H]2SC[C@H]3NC(=O)N[C@H]32)NC(=O)CCCCCNC(=O)[C@H](Cc2ccc(O)cc2)NC(=O)[C@H](Cc2ccc(O)cc2)NC(=O)CNC(=O)[C@@H](N)CCCCN)NC[C@H](CCCCNC(=O)CCCCCNC(=O)[C@H](CCCCNC(=O)CCCC[C@H]2SC[C@H]3NC(=O)N[C@H]32)NC(=O)CCCCCNC(=O)[C@H](Cc2ccc(O)cc2)NC(=O)[C@H](Cc2ccc(O)cc2)NC(=O)CNC(=O)[C@@H](N)CCCCN)NC(=O)C1`: in assay [1], the outcome was Active.
Turning to `NCCCC[C@H](N)C(=O)NCC(=O)N[C@@H](Cc1ccc(O)cc1)C(=O)N[C@@H](Cc1ccc(O)cc1)C(=O)NCCCCCC(=O)NCCCC[C@@H]1CNC(=O)C[C@H](CCCCNC(=O)CCCCCNC(=O)[C@H](Cc2ccc(O)cc2)NC(=O)[C@H](Cc2ccc(O)cc2)NC(=O)CNC(=O)[C@@H](N)CCCCN)NC[C@H](CCCCNC(=O)CCCCCNC(=O)[C@H](Cc2ccc(O)cc2)NC(=O)[C@H](Cc2ccc(O)cc2)NC(=O)CNC(=O)[C@@H](N)CCCCN)NC(=O)C1`, the IC50 in assay [2] was 50 nM. Besides, the outcome in the assay with BL-41 [3], with BL-41 [4], in the assay with BL-41 [5], with BL-41 [6] and in the assay on BL-41 [7] was Active.

As usually defined, the IC50 is the concentration needed to halve the response being measured.

The values above are taken from ChEMBL document CHEMBL1240299, “C3-symmetric peptide scaffolds are functional mimetics of trimeric CD40L” (Nat Chem Biol, 2005).
